Tested on: HEK-293T
Assay: Multiplex assay against HEK293T
Format: toxicity, cell-based
Conditions: human
In short: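 Cells stained live at seeding with Hoechst33342, BioTracker Green Microtubule Cytoskeleton Dye, MitoTracker Red and Annexin V Alexa Fluor 680 were imaged on a CQ1 microscope at 37°C and 5% CO2 after compound addition. Their classification by CellPathfinder machine-learning gating ran from Hoechst high-intensity objects versus normal cells, to healthy, pyknosed or fragmented nuclei among normal cells, to mitotic or apoptotic among pyknosed cells. Tubulin, mitochondrial-mass and membrane-permeability phenotypes are per cents of healthy-nucleus cells.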

[1] = 12 h, 1 µM, compound concentration 1 uM, replicate 1
[2] = 12 h, 1 µM, compound concentration 1 uM, replicate 2
[3] = 12 h, 10 µM, compound concentration 10 uM, replicate 1
[4] = 12 h, 10 µM, compound concentration 10 uM, replicate 2
[5] = 24 h, 1 µM, compound concentration 1 uM, replicate 1
[6] = 24 h, 1 µM, compound concentration 1 uM, replicate 2
[7] = 24 h, 10 µM, compound concentration 10 uM, replicate 1
[8] = 24 h, 10 µM, compound concentration 10 uM, replicate 2
[9] = 48 h, 1 µM, compound concentration 1 uM, replicate 1
[10] = 48 h, 1 µM, compound concentration 1 uM, replicate 2
[11] = 48 h, 10 µM, compound concentration 10 uM, replicate 1
[12] = 48 h, 10 µM, compound concentration 10 uM, replicate 2

With `CCCC(CCC)C(=O)O` [VALPROIC ACID] the “Population Apoptotic (%)” value [1] was 39%, the “Population Fragmented Nuclei (%)” value [1] was 6% and the “Population Healthy Nuclei (%)” value [1] was 81%. For the same compound, the “Population Hoechst High Intensity Objects (%)” value [1] was 6%, the “Population Membrane Permeable-Phenotype (%)” value [1] was 0% and the “Population Mitochondria Different-Phenotype (%)” value [1] was 29%. For the same compound, the “Population Mitotic Cells (%)” value [1] was 60%, the “Population Normal (%)” value [1] was 93% and the “Population Pyknosed Nuclei (%)” value [1] was 12%. For the same compound, the “Population Tubulin-Different-Phenotype (%)” value [1] was 20%, the “Total Cell Count” value [1] was 513 and the “Population Apoptotic (%)” value [2] was 28%. For the same compound, the “Population Fragmented Nuclei (%)” value [2] was 5%, the “Population Healthy Nuclei (%)” value [2] was 79% and the “Population Hoechst High Intensity Objects (%)” value [2] was 5%. The “Population Mitochondria Different-Phenotype (%)” value [2] was 46%, the “Population Mitotic Cells (%)” value [2] was 71% and the “Population Normal (%)” value [2] was 94%. For the same compound, the “Population Pyknosed Nuclei (%)” value [2] was 15%, the “Population Tubulin-Different-Phenotype (%)” value [2] was 16% and the “Total Cell Count” value [2] was 367. For the same compound, the “Population Apoptotic (%)” value [3] was 34%, the “Population Fragmented Nuclei (%)” value [3] was 6% and the “Population Healthy Nuclei (%)” value [3] was 82%. The “Population Hoechst High Intensity Objects (%)” value [3] was 6%, the “Population Membrane Permeable-Phenotype (%)” value [3] was 0% and the “Population Mitochondria Different-Phenotype (%)” value [3] was 40%. For the same compound, the “Population Mitotic Cells (%)” value [3] was 66%, the “Population Normal (%)” value [3] was 93% and the “Population Pyknosed Nuclei (%)” value [3] was 11%. The “Population Tubulin-Different-Phenotype (%)” value [3] was 26%, the “Total Cell Count” value [3] was 455 and the “Population Apoptotic (%)” value [4] was 44%. For the same compound, the “Population Fragmented Nuclei (%)” value [4] was 7%, the “Population Healthy Nuclei (%)” value [4] was 81% and the “Population Mitochondria Different-Phenotype (%)” value [4] was 49%. For the same compound, the “Population Mitotic Cells (%)” value [4] was 55%, the “Population Tubulin-Different-Phenotype (%)” value [4] was 20% and the “Total Cell Count” value [4] was 446. The “Population Apoptotic (%)” value [5] was 28%, the “Population Fragmented Nuclei (%)” value [5] was 8% and the “Population Healthy Nuclei (%)” value [5] was 78%. For the same compound, the “Population Hoechst High Intensity Objects (%)” value [5] was 4%, the “Population Membrane Permeable-Phenotype (%)” value [5] was 1% and the “Population Mitochondria Different-Phenotype (%)” value [5] was 22%. For the same compound, the “Population Mitotic Cells (%)” value [5] was 71%, the “Population Normal (%)” value [5] was 95% and the “Population Pyknosed Nuclei (%)” value [5] was 12%. For the same compound, the “Population Tubulin-Different-Phenotype (%)” value [5] was 16%, the “Total Cell Count” value [5] was 663 and the “Population Apoptotic (%)” value [6] was 45%. For the same compound, the “Population Fragmented Nuclei (%)” value [6] was 6%, the “Population Healthy Nuclei (%)” value [6] was 83% and the “Population Membrane Permeable-Phenotype (%)” value [6] was 0%. The “Population Mitochondria Different-Phenotype (%)” value [6] was 26%, the “Population Mitotic Cells (%)” value [6] was 54% and the “Population Pyknosed Nuclei (%)” value [6] was 9%. The “Population Tubulin-Different-Phenotype (%)” value [6] was 10%, the “Total Cell Count” value [6] was 469 and the “Population Apoptotic (%)” value [7] was 28%. For the same compound, the “Population Fragmented Nuclei (%)” value [7] was 9%, the “Population Healthy Nuclei (%)” value [7] was 81% and the “Population Hoechst High Intensity Objects (%)” value [7] was 4%. For the same compound, the “Population Membrane Permeable-Phenotype (%)” value [7] was 0%, the “Population Mitochondria Different-Phenotype (%)” value [7] was 16% and the “Population Mitotic Cells (%)” value [7] was 71%. For the same compound, the “Population Normal (%)” value [7] was 95%, the “Population Pyknosed Nuclei (%)” value [7] was 9% and the “Population Tubulin-Different-Phenotype (%)” value [7] was 15%. For the same compound, the “Total Cell Count” value [7] was 649, the “Population Apoptotic (%)” value [8] was 23% and the “Population Fragmented Nuclei (%)” value [8] was 8%. The “Population Healthy Nuclei (%)” value [8] was 86%, the “Population Hoechst High Intensity Objects (%)” value [8] was 3% and the “Population Mitochondria Different-Phenotype (%)” value [8] was 30%. For the same compound, the “Population Mitotic Cells (%)” value [8] was 76%, the “Population Normal (%)” value [8] was 96% and the “Population Pyknosed Nuclei (%)” value [8] was 5%. The “Population Tubulin-Different-Phenotype (%)” value [8] was 11%, the “Total Cell Count” value [8] was 593 and the “Population Apoptotic (%)” value [9] was 19%. For the same compound, the “Population Fragmented Nuclei (%)” value [9] was 14%, the “Population Healthy Nuclei (%)” value [9] was 78% and the “Population Hoechst High Intensity Objects (%)” value [9] was 2%. For the same compound, the “Population Membrane Permeable-Phenotype (%)” value [9] was 3%, the “Population Mitochondria Different-Phenotype (%)” value [9] was 11% and the “Population Mitotic Cells (%)” value [9] was 80%. For the same compound, the “Population Normal (%)” value [9] was 97%, the “Population Pyknosed Nuclei (%)” value [9] was 6% and the “Population Tubulin-Different-Phenotype (%)” value [9] was 9%. For the same compound, the “Total Cell Count” value [9] was 1112, the “Population Apoptotic (%)” value [10] was 36% and the “Population Fragmented Nuclei (%)” value [10] was 10%. For the same compound, the “Population Healthy Nuclei (%)” value [10] was 81%, the “Population Hoechst High Intensity Objects (%)” value [10] was 3% and the “Population Membrane Permeable-Phenotype (%)” value [10] was 1%. For the same compound, the “Population Mitochondria Different-Phenotype (%)” value [10] was 17%, the “Population Mitotic Cells (%)” value [10] was 63% and the “Population Normal (%)” value [10] was 96%. For the same compound, the “Population Pyknosed Nuclei (%)” value [10] was 8%, the “Population Tubulin-Different-Phenotype (%)” value [10] was 10% and the “Total Cell Count” value [10] was 700. The “Population Apoptotic (%)” value [11] was 21%, the “Population Fragmented Nuclei (%)” value [11] was 15% and the “Population Healthy Nuclei (%)” value [11] was 79%. For the same compound, the “Population Hoechst High Intensity Objects (%)” value [11] was 3%, the “Population Membrane Permeable-Phenotype (%)” value [11] was 1% and the “Population Mitochondria Different-Phenotype (%)” value [11] was 11%. For the same compound, the “Population Mitotic Cells (%)” value [11] was 78%, the “Population Normal (%)” value [11] was 96% and the “Population Pyknosed Nuclei (%)” value [11] was 5%. The “Population Tubulin-Different-Phenotype (%)” value [11] was 9%, the “Total Cell Count” value [11] was 1088 and the “Population Apoptotic (%)” value [12] was 27%. For the same compound, the “Population Fragmented Nuclei (%)” value [12] was 13%, the “Population Healthy Nuclei (%)” value [12] was 82% and the “Population Hoechst High Intensity Objects (%)” value [12] was 1%. For the same compound, the “Population Membrane Permeable-Phenotype (%)” value [12] was 2%, the “Population Mitochondria Different-Phenotype (%)” value [12] was 12% and the “Population Mitotic Cells (%)” value [12] was 72%. The “Population Normal (%)” value [12] was 98%, the “Population Pyknosed Nuclei (%)” value [12] was 4% and the “Population Tubulin-Different-Phenotype (%)” value [12] was 6%. The “Total Cell Count” value [12] was 947.
